For 8 compounds, MIC and selectivity ratio results are on record in ChEMBL document CHEMBL4229550, “An antimycobacterial pleuromutilin analogue effective against dormant bacilli” (Bioorg Med Chem, 2018).

SMILES strings stand for the structures. ≈ marks a conversion by molar mass, not a printed value. Bounds are passed on as bounds.

Experiment [1] concerns Mycobacterium tuberculosis. The experiment in a line: Antibacterial activity against non-replicating Mycobacterium tuberculosis H37Rv harboring pFCA-luxAB preincubated for 10 days under anaerobic condition followed by incubation under ambient gaseous condition for 28 hrs by LORA. The format is functional. Summed up: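 Mtb H37Rv is electroporated with pFCA-luxAB and diluted in 7H12 broth to A570 0.03–0.05 (3,000–7,000 RLU per 100 µL). Cells are added to two-fold serial dilutions and held anaerobic (O2 <0.16%; 10% H2, 5% CO2, 85% N2) for 10 days. A 28 h recovery in 5% CO2 air follows, then luminescence is read.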

Experiment [2] has as its system Mycobacterium tuberculosis. Description: Selectivity ratio of MIC for antibacterial activity against non-replicating Mycobacterium tuberculosis H37Rv harboring pFCA-luxAB to MIC100 for antibacterial activity against replicating Mycobacterium tuberculosis H37Rv. The format is functional.

As a reminder, the MIC is the lowest concentration found to suppress growth. Low readings indicate greater potency, high ones weaker potency. As for `CC[C@@H](CO)NCCN[C@@H](CC)CO` [ETHAMBUTOL], the MIC in experiment [1] is more than 100 µg/mL. Besides, the selectivity ratio in experiment [2] was more than 128.

In experiment [1], `CC(=O)NC[C@H]1CN(c2ccc(N3CCOCC3)c(F)c2)C(=O)O1` [LINEZOLID] yielded a minimum inhibitory concentration (MIC) of 0.63 µg/mL (≈ 1.87 µM). Besides, the selectivity ratio in experiment [2] is listed as 1.05.

Turning to `CC[C@]1(C)C[C@@H](OC(=O)CSC(C)(C)CNC(=O)[C@H](N)CC(C)C)[C@]2(C)[C@H](C)CC[C@]3(CCC(=O)[C@H]32)[C@@H](C)[C@@H]1O`, in experiment [1], the MIC amounted to 1.04 µg/mL (≈ 1.79 µM). Further, the selectivity ratio in experiment [2] is recorded as 1.33.

Turning to `NNC(=O)c1ccncc1` [ISONIAZID], in experiment [1], the MIC is more than 100 µg/mL. In addition, the selectivity ratio in experiment [2] is more than 2500.

In turn, `C=C[C@]1(C)C[C@@H](OC(=O)CSC(C)(C)CNC(=O)[C@H](N)CC(C)C)[C@]2(C)[C@H](C)CC[C@]3(CC[C@@H](O)[C@H]32)[C@@H](C)[C@@H]1O` returned an MIC in experiment [1] of 3.46 µg/mL (≈ 5.96 µM). Besides, in experiment [2], the selectivity ratio is reported as 1.13.

For the compound `CC[C@]1(C)C[C@@H](OC(=O)CSC(C)(C)CNC(=O)[C@H](N)CC(C)C)[C@]2(C)[C@H](C)CC[C@]3(CC[C@@H](O)[C@H]32)[C@@H](C)[C@@H]1O`, the MIC in experiment [1] worked out at 1.2 µg/mL (≈ 2.06 µM). Moreover, the selectivity ratio in experiment [2] turned out to be 1.45.

In the case of `C=C[C@]1(C)C[C@@H](OC(=O)CSC(C)(C)CNC(=O)[C@H](N)C(C)C)[C@]2(C)[C@H](C)CC[C@]3(CCC(=O)[C@H]32)[C@@H](C)[C@@H]1O` [VALNEMULIN], in experiment [1], the MIC is 3.56 µg/mL (≈ 6.3 µM). Besides, the selectivity ratio in experiment [2] is on record as 1.14.

`C=C[C@]1(C)C[C@@H](OC(=O)CSC(C)(C)CNC(=O)[C@H](N)CC(C)C)[C@]2(C)[C@H](C)CC[C@]3(CCC(=O)[C@H]32)[C@@H](C)[C@@H]1O` gave an MIC in experiment [1] of 1.98 µg/mL (≈ 3.42 µM). In addition, the selectivity ratio in experiment [2] is 1.27.
